From ChEMBL document CHEMBL4152346, “Sulfonamido-2-arylbenzoxazole GroEL/ES Inhibitors as Potent Antibacterials against Methicillin-Resistant Staphylococcus aureus (MRSA)” (J Med Chem, 2018)
The source made the active and inactive calls. The rule behind the calls is not given here.

Tests used:
Format in all cases: functional, organism-based
Acinetobacter baumannii = experiment: Antibacterial activity against Acinetobacter baumannii ATCC 19606 after 24 hrs; details: ATCC 19606 = CIP 70.34 = JCM 6841
How it was run: (§1)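 Stagnant liquid-culture proliferation assay at 37°C in broth cation-adjusted with 25 mg/L Ca²⁺ and 12.5 mg/L Mg²⁺, with compounds stamped into the wells. […] OD600 turbidity was read at 6–8 h (K. pneumoniae, E. cloacae, P. aeruginosa) or 24 h (A. baumannii). EC50 came from non-linear regression, averaged in log form over replicates.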

Enterobacter cloacae = experiment: Antibacterial activity against Enterobacter cloacae subsp. cloacae ATCC 13047 after 6 to 8 hrs; how it was run: as §1
Klebsiella pneumoniae = experiment: Antibacterial activity against Klebsiella pneumoniae ATCC 13883 after 6 to 8 hrs; how it was run: as §1
Pseudomonas aeruginosa = experiment: Antibacterial activity against Pseudomonas aeruginosa ATCC 10145 after 6 to 8 hrs; how it was run: as §1

O=S(=O)(Nc1ccc(-c2nc3cc(NS(=O)(=O)c4ccccc4F)ccc3o2)cc1)c1ccccc1F
Activity (Acinetobacter baumannii): inactive | Activity (Enterobacter cloacae): inactive | Activity (Klebsiella pneumoniae): inactive | Activity (Pseudomonas aeruginosa): inactive

O=c1ccc2cc(S(=O)(=O)Nc3ccc(-c4nc5cc(NS(=O)(=O)c6ccc7oc(=O)ccc7c6)ccc5o4)cc3)ccc2o1
Activity (Acinetobacter baumannii): inactive | Activity (Enterobacter cloacae): inactive | Activity (Klebsiella pneumoniae): inactive | Activity (Pseudomonas aeruginosa): inactive

Nc1ccc(S(=O)(=O)Nc2ccc(-c3nc4cc(NS(=O)(=O)c5ccc(N)cc5)ccc4o3)cc2)cc1
Activity (Acinetobacter baumannii): inactive | Activity (Enterobacter cloacae): inactive | Activity (Klebsiella pneumoniae): inactive | Activity (Pseudomonas aeruginosa): inactive

O=C(O)c1ccccc1S(=O)(=O)Nc1ccc(-c2nc3cc(NS(=O)(=O)c4ccccc4C(=O)O)ccc3o2)cc1
Activity (Acinetobacter baumannii): inactive | Activity (Enterobacter cloacae): inactive | Activity (Klebsiella pneumoniae): inactive | Activity (Pseudomonas aeruginosa): inactive

O=S(=O)(Nc1ccc(-c2nc3cc(NS(=O)(=O)c4ccc(Br)cc4)ccc3o2)cc1)c1ccc(Br)cc1
Activity (Acinetobacter baumannii): inactive | Activity (Enterobacter cloacae): inactive | Activity (Klebsiella pneumoniae): inactive | Activity (Pseudomonas aeruginosa): inactive

COC(=O)c1cccc(S(=O)(=O)Nc2ccc(-c3nc4cc(NS(=O)(=O)c5cccc(C(=O)OC)c5)ccc4o3)cc2)c1
Activity (Acinetobacter baumannii): inactive | Activity (Enterobacter cloacae): inactive | Activity (Klebsiella pneumoniae): inactive | Activity (Pseudomonas aeruginosa): inactive

Cc1ccc(S(=O)(=O)Nc2ccc(-c3nc4ccc(NS(=O)(=O)c5ccc(C)cc5)cc4[nH]3)cc2)cc1
Activity (Acinetobacter baumannii): inactive | Activity (Enterobacter cloacae): inactive | Activity (Klebsiella pneumoniae): inactive | Activity (Pseudomonas aeruginosa): inactive

O=C(O)c1ccc(S(=O)(=O)Nc2ccc(-c3nc4cc(NS(=O)(=O)c5ccc(C(=O)O)cc5)ccc4o3)cc2)cc1
Activity (Acinetobacter baumannii): inactive | Activity (Enterobacter cloacae): inactive | Activity (Klebsiella pneumoniae): inactive | Activity (Pseudomonas aeruginosa): inactive

O=S(=O)(Nc1ccc(-c2nc3cc(NS(=O)(=O)c4cccc(Br)c4)ccc3o2)cc1)c1cccc(Br)c1
Activity (Acinetobacter baumannii): inactive | Activity (Enterobacter cloacae): inactive | Activity (Klebsiella pneumoniae): inactive | Activity (Pseudomonas aeruginosa): inactive

O=S(=O)(Cc1ccccc1)Nc1ccc(-c2nc3cc(NS(=O)(=O)Cc4ccccc4)ccc3o2)cc1
Activity (Acinetobacter baumannii): inactive | Activity (Enterobacter cloacae): inactive | Activity (Klebsiella pneumoniae): inactive | Activity (Pseudomonas aeruginosa): inactive

COc1cccc(S(=O)(=O)Nc2ccc(-c3nc4cc(NS(=O)(=O)c5cccc(OC)c5)ccc4o3)cc2)c1
Activity (Acinetobacter baumannii): inactive | Activity (Enterobacter cloacae): inactive | Activity (Klebsiella pneumoniae): inactive | Activity (Pseudomonas aeruginosa): inactive

O=S(=O)(Nc1ccc(-c2nc3cc(NS(=O)(=O)c4cccc(O)c4)ccc3o2)cc1)c1cccc(O)c1
Activity (Acinetobacter baumannii): inactive | Activity (Enterobacter cloacae): inactive | Activity (Klebsiella pneumoniae): inactive | Activity (Pseudomonas aeruginosa): inactive

O=C(O)c1cccc(S(=O)(=O)Nc2ccc(-c3nc4cc(NS(=O)(=O)c5cccc(C(=O)O)c5)ccc4o3)cc2)c1
Activity (Acinetobacter baumannii): inactive | Activity (Enterobacter cloacae): inactive | Activity (Klebsiella pneumoniae): inactive | Activity (Pseudomonas aeruginosa): inactive

O=[N+]([O-])c1cccc(S(=O)(=O)Nc2ccc(-c3nc4cc(NS(=O)(=O)c5cccc([N+](=O)[O-])c5)ccc4o3)cc2)c1
Activity (Acinetobacter baumannii): inactive | Activity (Enterobacter cloacae): inactive | Activity (Klebsiella pneumoniae): inactive | Activity (Pseudomonas aeruginosa): inactive

CCCS(=O)(=O)Nc1ccc(-c2nc3cc(NS(=O)(=O)CCC)ccc3o2)cc1
Activity (Acinetobacter baumannii): inactive | Activity (Enterobacter cloacae): inactive | Activity (Klebsiella pneumoniae): inactive | Activity (Pseudomonas aeruginosa): inactive

O=S(=O)(Nc1ccc(-c2nc3cc(NS(=O)(=O)c4ccc(O)cc4)ccc3o2)cc1)c1ccc(O)cc1
Activity (Acinetobacter baumannii): Active | Activity (Enterobacter cloacae): Active | Activity (Klebsiella pneumoniae): Active | Activity (Pseudomonas aeruginosa): Active

O=S(=O)(Nc1ccc(-c2nc3cc(NS(=O)(=O)c4cccc5nsnc45)ccc3o2)cc1)c1cccc2nsnc12
Activity (Acinetobacter baumannii): inactive | Activity (Enterobacter cloacae): inactive | Activity (Klebsiella pneumoniae): inactive | Activity (Pseudomonas aeruginosa): inactive

O=S(=O)(Nc1ccc(-c2nc3cc(NS(=O)(=O)C(F)(F)F)ccc3o2)cc1)C(F)(F)F
Activity (Acinetobacter baumannii): inactive | Activity (Enterobacter cloacae): inactive | Activity (Klebsiella pneumoniae): inactive | Activity (Pseudomonas aeruginosa): inactive

O=S(=O)(Nc1ccc(-c2nc3cc(NS(=O)(=O)c4cccc5nonc45)ccc3o2)cc1)c1cccc2nonc12
Activity (Acinetobacter baumannii): inactive | Activity (Enterobacter cloacae): inactive | Activity (Klebsiella pneumoniae): inactive | Activity (Pseudomonas aeruginosa): inactive

O=S(=O)(Nc1ccc(-c2nc3cc(NS(=O)(=O)c4ccccc4)ccc3o2)cc1)c1ccccc1
Activity (Acinetobacter baumannii): inactive | Activity (Enterobacter cloacae): inactive | Activity (Klebsiella pneumoniae): inactive | Activity (Pseudomonas aeruginosa): inactive

Nc1cccc(S(=O)(=O)Nc2ccc(-c3nc4cc(NS(=O)(=O)c5cccc(N)c5)ccc4o3)cc2)c1
Activity (Acinetobacter baumannii): inactive | Activity (Enterobacter cloacae): inactive | Activity (Klebsiella pneumoniae): inactive | Activity (Pseudomonas aeruginosa): inactive

O=S(=O)(Nc1ccc2oc(-c3ccc(NS(=O)(=O)c4ccc5ncsc5c4)cc3)nc2c1)c1ccc2scnc2c1
Activity (Acinetobacter baumannii): inactive | Activity (Enterobacter cloacae): inactive | Activity (Klebsiella pneumoniae): inactive | Activity (Pseudomonas aeruginosa): inactive

O=S(=O)(Nc1ccc(-c2nc3cc(NS(=O)(=O)c4cccc5ccccc45)ccc3o2)cc1)c1cccc2ccccc12
Activity (Acinetobacter baumannii): inactive | Activity (Enterobacter cloacae): inactive | Activity (Klebsiella pneumoniae): inactive | Activity (Pseudomonas aeruginosa): inactive

COc1ccccc1S(=O)(=O)Nc1ccc(-c2nc3cc(NS(=O)(=O)c4ccccc4OC)ccc3o2)cc1
Activity (Acinetobacter baumannii): inactive | Activity (Enterobacter cloacae): inactive | Activity (Klebsiella pneumoniae): inactive | Activity (Pseudomonas aeruginosa): inactive

O=S(=O)(Nc1ccc(-c2nc3cc(NS(=O)(=O)c4ccc5ccccc5c4)ccc3o2)cc1)c1ccc2ccccc2c1
Activity (Acinetobacter baumannii): inactive | Activity (Enterobacter cloacae): inactive | Activity (Klebsiella pneumoniae): inactive | Activity (Pseudomonas aeruginosa): inactive

Cc1ccc(S(=O)(=O)Nc2ccc(-c3nc4cc(NS(=O)(=O)c5ccc(C)cc5)ccc4o3)cc2)cc1
Activity (Acinetobacter baumannii): inactive | Activity (Enterobacter cloacae): inactive | Activity (Klebsiella pneumoniae): inactive | Activity (Pseudomonas aeruginosa): inactive

Cc1cccc(S(=O)(=O)Nc2ccc(-c3nc4cc(NS(=O)(=O)c5cccc(C)c5)ccc4o3)cc2)c1
Activity (Acinetobacter baumannii): inactive | Activity (Enterobacter cloacae): inactive | Activity (Klebsiella pneumoniae): inactive | Activity (Pseudomonas aeruginosa): inactive

O=[N+]([O-])c1ccccc1S(=O)(=O)Nc1ccc(-c2nc3cc(NS(=O)(=O)c4ccccc4[N+](=O)[O-])ccc3o2)cc1
Activity (Acinetobacter baumannii): inactive | Activity (Enterobacter cloacae): inactive | Activity (Klebsiella pneumoniae): inactive | Activity (Pseudomonas aeruginosa): inactive

O=S(=O)(Nc1ccc(-c2nc3cc(NS(=O)(=O)c4ccc(F)cc4)ccc3o2)cc1)c1ccc(F)cc1
Activity (Acinetobacter baumannii): inactive | Activity (Enterobacter cloacae): inactive | Activity (Klebsiella pneumoniae): inactive | Activity (Pseudomonas aeruginosa): inactive

COC(=O)c1ccc(S(=O)(=O)Nc2ccc(-c3nc4cc(NS(=O)(=O)c5ccc(C(=O)OC)cc5)ccc4o3)cc2)cc1
Activity (Acinetobacter baumannii): inactive | Activity (Enterobacter cloacae): inactive | Activity (Klebsiella pneumoniae): inactive | Activity (Pseudomonas aeruginosa): inactive

O=S(=O)(Nc1ccc(-c2nc3cc(NS(=O)(=O)c4ccccc4Br)ccc3o2)cc1)c1ccccc1Br
Activity (Acinetobacter baumannii): inactive | Activity (Enterobacter cloacae): inactive | Activity (Klebsiella pneumoniae): inactive | Activity (Pseudomonas aeruginosa): inactive
